Screening results from PubChem.
The list is not random: actives were taken first. Their share in the collection is about 3%.
MPTP inh – mitochondrial permeability transition pore inhibitors, primary screen, biochemical, isolated mouse mitochondria, absorbance; Ca2+ swelling absorbance, 30 min; inhibition, % at 10 µM; 360,000 tested, 1.4% active; AID 602449, 2012;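 active means inhibition of 50% or more, scaled per plate between neutral and stimulator controls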
UBC13 polyUb – UBC13 polyubiquitin chain formation inhibitors, primary screen, biochemical, TR-FRET, uHTS; 330,000 tested, 0.47% active; inhibition, % at 20 µM; Ubiquitin-conjugating enzyme E2 N (Homo sapiens), P61088; AID 485273, 2010; in the data active means inhibition above about 45%, passing the limit was not always enough
Target sequence (P61088 whole entry, looked up): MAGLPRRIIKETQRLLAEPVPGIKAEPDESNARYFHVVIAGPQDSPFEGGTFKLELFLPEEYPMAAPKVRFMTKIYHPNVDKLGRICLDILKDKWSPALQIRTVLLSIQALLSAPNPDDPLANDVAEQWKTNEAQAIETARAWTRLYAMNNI
iPSC survival up – enhancers of single-cell hiPSC survival, primary screen, ATPlite luminescence; 100% = ROCK inhibitor wells, 0% = DMSO; survival enhancement, % at 20 µM; 360,000 tested, 0.044% active; AID 602274, 2012; in the data active means survival enhancement above about 18%;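 further: cells exposed to compounds for 16 hours before the ATP read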
Exocytosis inh – LAMP-1 surface exposure blockers, TALL-104 cells – cell-based, flow cytometry, MLPCN library, primary screen; TALL-104 LAMP-1 surface exposure; cells stimulated with thapsigargin and PMA; inhibition, % at 10 µM; 360,000 tested, 0.66% active;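 active means inhibition above about 55%, limit read from the data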
MIN6 prolif – inducers of MIN6 beta-cell proliferation, primary screen, ATP luminescence, uHTS | MIN6 cells proliferation, ATPlite luminescence, 48 h; cells starved in 0.2% serum; 100% = growth in 10% serum | proliferation, % at 10 µM | 330,000 tested, 0.29% active;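 active means compounds whose signal lies at least 3.5 SD above the mean of all wells on their plate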
Apaf1 inhib – inhibitors of human Apaf-1 apoptosome, primary screen, biochemical, DEVD-Rh110 fluorescence, uHTS | Apoptotic protease-activating factor 1 (Homo sapiens), O14727 | reconstituted apoptosome caspase-3 activity | 330,000 tested, 0.71% active | inhibition, % at 20 µM; active means inhibition of at least 40% at 20 µM
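Material: reconstituted apoptosome with Apaf-1, cytochrome c, caspase-9, procaspase-3, dATP; medium: pH 7.5 Hepes buffer with CHAPS, BSA, DTT; also added: cytochrome c and DEVD-Rh110 substrate; timing: 30 min plus 50 min, RT; signal: Rh110 fluorescence intensity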
Casp3 UBC13 ctr – CASP3 inhibitor validation, counterassay for project on UBE2N polyubiquitination blockers, biochemical, one dose; AID 488856, 2010; Recombinant caspase-3, Caspase-Glo 3/7 luminescence, 60 min; inhibition, % at 20 µM; 1,400 tested, 4% active; shares compounds with UBC13 polyUb;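 active means mean inhibition across replicates above about 26%, limit read from the data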
Target sequence (P42574 whole entry, looked up): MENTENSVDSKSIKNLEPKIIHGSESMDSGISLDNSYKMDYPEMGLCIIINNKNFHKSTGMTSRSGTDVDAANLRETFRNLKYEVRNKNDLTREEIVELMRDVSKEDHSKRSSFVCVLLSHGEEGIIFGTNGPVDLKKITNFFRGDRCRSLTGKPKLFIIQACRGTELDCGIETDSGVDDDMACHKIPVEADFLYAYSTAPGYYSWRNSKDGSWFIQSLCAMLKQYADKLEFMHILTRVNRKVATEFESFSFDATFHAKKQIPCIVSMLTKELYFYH
UBC13 confirm – UBC13 polyubiquitination inhibitors, single-point retest, confirmation, biochemical, TR-FRET, single concentration. shares compounds with UBC13 polyUb. inhibition, % at 10 µM. 1,400 tested, 68% active; in the data active means inhibition above about 45%
Apaf-1 inh conf – Apaf-1 inhibitors, single-dose retest, confirmation, biochemical, fluorescence, DEVD-Rh110, 20 µM. 1,800 tested, 25% active. inhibition, % at 20 µM. reconstituted apoptosome, caspase-3 DEVD-Rh110 fluorescence. AID 504614, 2011. shares compounds with Apaf1 inhib;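 active means mean inhibition of at least 40% at 20 µM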
Rh110 quench – Rh110 fluorescence interference by putative Apaf-1 inhibitors, confirmation, artefact control for Apaf-1 inhibitor project, biochemical, 20 µM; quenched caspase reaction; shares compounds with Apaf1 inhib; activation (fluorescence interference), % at 20 µM; 1,800 tested, under 10 active;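 active means signal rise of 40% or more at 20 µM, treated as a fluorescence artifact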
Rh123 counter – fluorescence retest of MPTP screen hits in isolated mitochondria, single concentration; AID 624504, 2012; membrane potential, Rhodamine 123 fluorescence; inhibition, % at 10 µM; 5,000 tested, 78% active; shares compounds with MPTP inh; in the data active means inhibition above about 22%
MPTP abs DR – mitochondrial permeability transition pore inhibitors, dose response, biochemical, absorbance, uHTS hits | IC50, µM | 780 tested, 58% active | shares compounds with MPTP inh | AID 651561, 2012 | isolated mitochondria swelling; in the data active means IC50 below about 20 µM
MPTP cs DR – fluorescent counter-screen in isolated mitochondria, dose response, counter-screen for MPTP inhibitor project, biochemical, fluorescence, uHTS hits; shares compounds with MPTP inh; isolated mitochondria counterscreen, fluorescence read-out; IC50, µM; 780 tested, 49% active; AID 651564, 2012; in the data active means IC50 below about 80 µM
Hits are given with their value; 0 = inactive; - = no result shown.

SMILES	MPTP inh	UBC13 polyUb	iPSC survival up	Exocytosis inh	MIN6 prolif	Apaf1 inhib	Casp3 UBC13 ctr	UBC13 confirm	Apaf-1 inh conf	Rh110 quench	Rh123 counter	others
C1CCC(C(CC2CCCCN2)C2CCCCC2)CC1 (configuration not stated)	82	80	0	0	0	61	0	66	0	0	0
O=C1c2cccc3cccc(c23)C(=O)N1Cc1ccccc1	0	0	0	0	0	0	-	-	-	-	-
COc1cc2ccccc2cc1C(=O)O	0	0	0	0	0	0	-	-	-	-	-
CCN(CC)CCOc1ccc(/C(=C(/Cl)c2ccccc2)c2ccccc2)cc1	98	73	0	0	0	65	0	56	0	0	0	MPTP abs DR=19;MPTP cs DR=43
C[C@@H](CN1CCC[C@H]1CN1C(N)=NC[C@@H]1Cc1ccccc1)N1C[C@@H](Cc2ccccc2)N(CCc2ccc(Cl)c(Cl)c2)C1=N	74	63	0	0	0	74	0	70	0	0	0
COc1cccc(NC(=S)N(CCc2nc3cc(C)c(C)cc3[nH]2)Cc2cccnc2)c1	0	0	0	0	0	0	-	-	-	-	-
CC(C)(C)c1ccc(C(=O)NCCCN2CCN(CCCNC(=O)c3ccc(C(C)(C)C)cc3)CC2)cc1	87	66	0	0	0	0	0	74	-	-	86
N#CC(=C1NC(=O)c2ccccc21)c1nc2ccccc2n1CCO	0	-	0	0	-	-	-	-	-	-	-
COc1ccccc1CCC(=O)OCC(=O)Nc1ccc2[nH]c(=O)[nH]c2c1	0	0	0	0	0	0	-	-	-	-	-
Cc1cc(C)c(C2=CC(=O)C[C@H](c3ccc4c(c3)OCO4)C2)c(C)c1	0	0	0	0	0	0	-	-	-	-	-
COc1ccccc1C(=O)NCC(=O)N/N=C(\C)Cc1ccccc1	0	0	0	0	0	0	-	-	-	-	-
Cc1cc(-c2nnc(SCC(=O)Nc3ccc(C)c(C)c3)n2N)n[nH]1	0	0	0	0	0	0	-	-	-	-	-
NC[C@@H]1O[C@H](C23CC4CC(CC(C4)C2)C3)Cc2c1ccc(O)c2O	94	55	0	0	0	42	0	54	0	0	0
Cc1cc2nc(-c3ccccc3)c(Cc3ccsc3)n2c(C)c1Br	0	-	0	0	-	-	-	-	-	-	-
COc1ccc2sc(N(CCCN(C)C)C(=O)c3ccc(S(=O)(=O)N(C)Cc4ccccc4)cc3)nc2c1	78	48	0	0	0	0	0	93	-	-	0	MPTP abs DR=8.1
CCOc1ccc(C(C)=O)cc1N1C(=O)C2C3C=CC(C3)C2C1=O (configuration not stated)	0	0	0	0	0	0	-	-	-	-	-
COc1ccc(-c2cc3c(=O)n(CC(=O)NCCCN4CCC(Cc5ccccc5)CC4)ncn3n2)cc1	85	52	0	0	0	0	0	76	-	-	0
N#CC(=C(c1ccccc1)c1ccccc1)c1ccccc1	0	-	0	0	-	-	-	-	-	-	-
COc1ccc(-c2noc(CCC(=O)NCCCN3CCC(Cc4ccccc4)CC3)n2)cc1	63	90	0	0	0	0	0	106	-	-	42
Cc1cc(C)c2sc(N(CCCN(C)C)C(=O)c3ccc(S(=O)(=O)N(C)Cc4ccccc4)cc3)nc2c1	82	96	0	0	0	0	0	115	-	-	0	MPTP abs DR=8.8;MPTP cs DR=45
Cc1ccc(Nc2cc(C)nc(NCc3ccccc3)n2)cc1	56	56	0	0	0	0	0	83	-	-	45
CC(C)(C)c1ccc(C(O)CCCN2CCC(C(O)(c3ccccc3)c3ccccc3)CC2)cc1 (configuration not stated)	92	67	0	0	0	53	0	56	0	0	0
N#CCOC(=O)c1cc(S(=O)(=O)N2CCCCC2)ccc1N1CCOCC1	0	0	0	0	0	0	-	-	-	-	-
CC/C(=C(\c1ccc(O)cc1)c1ccc(OCCN(C)C)cc1)c1ccccc1	103	79	0	0	0	65	0	55	0	0	0
Cc1cc2nnc(SCC(=O)NC3CCCCC3)n2c(N)n1	0	0	0	0	0	0	-	-	-	-	-
COC(=O)c1c(NC(=O)c2ccc(OC(C)C)cc2)sc2c1CC(C)(C)NC2(C)C	87	84	0	0	0	53	0	60	0	0	0	MPTP abs DR=0;MPTP cs DR=56
Cc1ccc(-c2noc(CCC(=O)NCC3CCN(Cc4cccc(C)c4)CC3)n2)cc1	67	56	0	0	0	0	0	70	-	-	0	MPTP abs DR=8.8;MPTP cs DR=24
CNc1sc(C(=O)c2ccc(F)cc2)c(N)c1-c1nc2ccccc2s1	0	0	0	0	0	0	-	-	-	-	-
CCOc1ccccc1NC(=O)C(OC(=O)c1ccc(O)cc1)c1ccccc1 (configuration not stated)	89	78	0	0	0	0	0	89	-	-	86
CCCCCCCCNC(C)C(O)c1ccc(SC(C)C)cc1 (configuration not stated)	86	71	0	0	0	58	0	75	0	0	0
